Reference: ChEMBL document CHEMBL4138185, “Investigation of the Physical and Bioactive Properties of Bromo- and Iodo-Containing Sponge-Derived Compounds Possessing an Oxyphenylethanamine Core” (J Nat Prod, 2017)

Tests used:
Format in all cases: organism-based
Details in all cases: in vivo
[1] = test system: Yersinia pseudotuberculosis; experiment: Toxicity against Yersinia pseudotuberculosis harboring pYV deletion mutant at 60 uM measured after 8 hrs by MTT assay
Summary of the method: (§1)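 pYV− Y. pseudotuberculosis cultured in low-calcium media at 37 °C with test agent at 60 μM, kanamycin at 50 μg/mL, or DMSO. MTT added after 8 h of incubation; formazan absorbance at 570 nm taken as bacterial metabolic activity.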

[2] = test system: Yersinia pseudotuberculosis; experiment: Growth inhibition of Yersinia pseudotuberculosis harboring pYV deletion mutant at 60 uM measured at 30 mins interval for 8 hrs
Summary of the method: (§2)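 Y. pseudotuberculosis strain lacking the T3SS-encoding virulence plasmid pYV (pYV−), grown in low-calcium media at 37 °C with test agent at 60 μM, kanamycin at 50 μg/mL, or DMSO. Growth followed by absorbance at 600 nm over 8 h.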

[3] = test system: Yersinia pseudotuberculosis; experiment: Toxicity against Yersinia pseudotuberculosis harboring pYV deletion mutant at 50 ug/ml measured after 8 hrs by MTT assay; summary of the method: as §1
[4] = test system: Yersinia pseudotuberculosis; experiment: Growth inhibition of Yersinia pseudotuberculosis harboring pYV deletion mutant at 50 ug/ml measured at 30 mins interval for 8 hrs; summary of the method: as §2

SMILES	Activity [1]	growth inhibition (GI) [2]	Activity [3]	growth inhibition (GI) [4]
CCC(=O)N(C)CCc1cc(Br)c(OCCCNC(=O)Cc2ccc(O)cc2)c(Br)c1	Non-Toxic	Non-Toxic	–	–
CCC(=O)N(C)CCc1ccc(OCCCNC(=O)Cc2ccc(O)cc2)c(Br)c1	Non-Toxic	Non-Toxic	–	–
COc1c(Br)cc(CC(O)C(=O)NCCc2ccc(O)c(Br)c2)cc1Br (stereo unspecified)	Non-Toxic	Non-Toxic	–	–
CCC(=O)N(C)CCc1ccc(OCCCN(C)C(=O)Cc2ccc(O)cc2)c(Br)c1	Non-Toxic	Non-Toxic	–	–
COc1c(Br)cc(CC(O)C(=O)NCCc2ccc(O)c(I)c2)cc1Br (stereo unspecified)	Non-Toxic	Non-Toxic	–	–
CCC(=O)N(C)CCc1cc(Br)c(OCCCNC(=O)Cc2ccc(O)cc2)c(I)c1	Non-Toxic	Non-Toxic	–	–
CCC(=O)N(C)CCc1ccc(OCCCNC(=O)Cc2ccc(O)cc2)c(I)c1	Non-Toxic	Non-Toxic	–	–
NC[C@H]1O[C@H](O[C@H]2[C@H](O)[C@@H](O[C@H]3O[C@H](CO)[C@@H](O)[C@H](N)[C@H]3O)[C@H](N)C[C@@H]2N)[C@H](O)[C@@H](O)[C@@H]1O [KANAMYCIN]	–	–	Non-Toxic	Non-Toxic
